Key:
[1] = target: T1, Substance-K receptor (Oryctolagus cuniculus) (UniProt P79218); assay: Antagonist activity at NK2 receptor in rabbit pulmonary artery assessed as effect on neurokinin A-induced mechanical activity; format: functional; settings: filed as antagonist
T1 sequence (whole entry): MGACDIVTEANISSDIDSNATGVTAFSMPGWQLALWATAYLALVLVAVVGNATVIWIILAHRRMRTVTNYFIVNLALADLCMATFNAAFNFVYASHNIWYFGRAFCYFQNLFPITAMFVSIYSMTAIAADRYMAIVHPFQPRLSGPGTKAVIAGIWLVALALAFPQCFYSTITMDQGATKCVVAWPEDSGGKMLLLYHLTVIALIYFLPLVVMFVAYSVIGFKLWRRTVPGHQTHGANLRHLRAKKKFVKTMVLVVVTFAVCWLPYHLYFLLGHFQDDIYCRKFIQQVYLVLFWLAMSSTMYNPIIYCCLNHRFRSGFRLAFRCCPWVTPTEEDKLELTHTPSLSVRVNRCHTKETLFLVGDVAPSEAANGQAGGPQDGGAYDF
Outline: (§1)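 Isolated smooth muscle strips were held in oxygenated (96% O2/4% CO2) Krebs–Henseleit at NaCl 119, NaHCO3 25, KH2PO4 1.2, MgSO4 1.5, CaCl2 2.5, KCl 4.7 and glucose 11 mM. Cumulative agonist concentration–response curves were run after 15 min antagonist incubation. pKB = log(dose ratio − 1) − log[antagonist], as the mean of individual values.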

[2] = target: Substance-P receptor (Cavia porcellus) (UniProt P30547); assay: Antagonist activity at NK1 receptor in guinea pig ileum assessed as effect on substance P methyl ester-induced mechanical activity; format: functional, tissue-based; settings: filed as antagonist; outline: as §1
Sequence of Substance-P receptor (Cavia porcellus) (P30547 whole entry): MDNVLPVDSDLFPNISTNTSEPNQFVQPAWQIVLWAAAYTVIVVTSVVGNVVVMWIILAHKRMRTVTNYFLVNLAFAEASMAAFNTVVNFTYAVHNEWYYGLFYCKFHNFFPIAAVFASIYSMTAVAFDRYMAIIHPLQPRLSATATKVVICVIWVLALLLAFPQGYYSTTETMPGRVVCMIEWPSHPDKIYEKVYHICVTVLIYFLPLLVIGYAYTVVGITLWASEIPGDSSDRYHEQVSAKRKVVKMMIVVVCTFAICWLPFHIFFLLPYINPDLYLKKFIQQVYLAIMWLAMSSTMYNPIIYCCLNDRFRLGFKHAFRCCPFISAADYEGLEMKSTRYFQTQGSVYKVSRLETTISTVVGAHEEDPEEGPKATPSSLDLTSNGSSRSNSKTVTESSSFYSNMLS

[3] = target: T2, Substance-K receptor (Rattus norvegicus) (UniProt P16610); assay: Antagonist activity at NK2 receptor in rat urinary bladder assessed as effect on beta-Ala8]NKA(4-10)-induced mechanical activity; format: functional; settings: filed as antagonist; outline: as §1
T2 sequence (whole entry): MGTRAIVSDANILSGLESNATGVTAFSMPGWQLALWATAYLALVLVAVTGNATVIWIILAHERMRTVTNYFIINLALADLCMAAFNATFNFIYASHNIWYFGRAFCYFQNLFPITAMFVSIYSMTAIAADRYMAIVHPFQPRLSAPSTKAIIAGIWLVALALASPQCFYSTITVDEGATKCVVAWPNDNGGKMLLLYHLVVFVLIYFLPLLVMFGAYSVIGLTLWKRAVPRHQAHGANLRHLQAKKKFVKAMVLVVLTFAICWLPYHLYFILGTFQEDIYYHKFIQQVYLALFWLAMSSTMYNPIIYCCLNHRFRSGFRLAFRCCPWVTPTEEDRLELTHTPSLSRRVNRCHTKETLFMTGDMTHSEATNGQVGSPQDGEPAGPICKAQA

[4] = target: T3, Neuromedin-K receptor (Cavia porcellus) (UniProt P30098); assay: Antagonist activity at NK3 receptor in guinea pig ileum assessed as effect on senktide-induced mechanical activity; format: functional, tissue-based; settings: filed as antagonist
T3 sequence (whole entry): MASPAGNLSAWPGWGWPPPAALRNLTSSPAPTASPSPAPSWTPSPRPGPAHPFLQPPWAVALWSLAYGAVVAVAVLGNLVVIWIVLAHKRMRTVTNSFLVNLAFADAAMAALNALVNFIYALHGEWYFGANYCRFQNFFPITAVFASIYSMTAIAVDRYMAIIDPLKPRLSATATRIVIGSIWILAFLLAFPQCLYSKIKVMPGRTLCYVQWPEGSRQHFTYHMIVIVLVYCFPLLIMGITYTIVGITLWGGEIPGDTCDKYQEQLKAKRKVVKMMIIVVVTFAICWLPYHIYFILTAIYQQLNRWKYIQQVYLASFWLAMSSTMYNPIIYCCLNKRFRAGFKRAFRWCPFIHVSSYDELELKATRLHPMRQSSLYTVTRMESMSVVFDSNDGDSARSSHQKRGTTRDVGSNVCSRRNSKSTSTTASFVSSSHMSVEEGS

[5] = target: T4, Substance-K receptor (Homo sapiens, UniProt P21452); assay: Displacement of [125I]neurokinin A from human NK2 receptor expressed in CHOK1 cells; format: cell-based, CHO-K1
T4 sequence (P21452 whole entry): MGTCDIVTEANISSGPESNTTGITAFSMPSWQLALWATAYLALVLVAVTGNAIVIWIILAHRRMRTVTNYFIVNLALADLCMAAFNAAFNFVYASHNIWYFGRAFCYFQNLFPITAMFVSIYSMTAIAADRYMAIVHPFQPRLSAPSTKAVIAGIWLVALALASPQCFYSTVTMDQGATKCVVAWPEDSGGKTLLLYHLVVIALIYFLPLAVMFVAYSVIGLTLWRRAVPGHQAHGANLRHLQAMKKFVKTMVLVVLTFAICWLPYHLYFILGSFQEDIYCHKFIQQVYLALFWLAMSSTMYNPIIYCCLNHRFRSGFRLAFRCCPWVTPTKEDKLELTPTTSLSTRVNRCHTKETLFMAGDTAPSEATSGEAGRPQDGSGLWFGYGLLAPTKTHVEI
Outline: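 Competition binding was run on membranes of cells stably transfected with the human receptor: U-373MG for NK-1, CHO-K1 for NK-2 and NK-3. NK-1 used [3H][Sar9]SP sulfone at 1.2 nM. Affinity is given as pKi (−log Ki).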

Row | Compound | pKb [1] | pKb [2] | pKb [3] | pKb [4] | Ki [5]
1 | O=C1C[C@@H](N2CCOCC2)C(=O)NC[C@@H](Cc2ccccc2)NC(=O)[C@H](Cc2ccccc2)NC(=O)[C@H](Cc2c[nH]c3ccccc23)N1 | 8.9 | 6.2 | 9.2 | 6.1 | 
2 | O=C1C[C@@H](NC(=O)CN2CCC(N3CCCCC3)CC2)C(=O)NC[C@@H](Cc2ccccc2)NC(=O)[C@H](Cc2ccccc2)NC(=O)[C@H](Cc2c[nH]c3ccccc23)N1 |  | 6.8 | 9.2 | 5.8 | 
3 | O=C1C[C@@H](N2CCNCC2)C(=O)NC[C@@H](Cc2ccccc2)NC(=O)[C@H](Cc2ccccc2)NC(=O)[C@H](Cc2c[nH]c3ccccc23)N1 | 7.7 |  |  |  | 1.58 nM (antagonist)
4 | O=C1C[C@@H](NC2CCOCC2)C(=O)NC[C@@H](Cc2ccccc2)NC(=O)[C@H](Cc2ccccc2)NC(=O)[C@H](Cc2c[nH]c3ccccc23)N1 | 9.2 | 6.1 | 9.1 | 6.4 | 0.0631 nM (antagonist)
5 | O=C1CCC(=O)N[C@@H](Cc2c[nH]c3ccccc23)C(=O)N[C@@H](Cc2ccccc2)C(=O)N[C@H](Cc2ccc(Cl)c(Cl)c2)CN1 | 8.1 |  | 8.1 |  | 
6 | O=C1C[C@@H](N2CCCCC2)C(=O)NC[C@@H](Cc2ccccc2)NC(=O)[C@H](Cc2ccccc2)NC(=O)[C@H](Cc2c[nH]c3ccccc23)N1 | 8.2 |  |  |  | 1.58 nM (antagonist)
7 | N[C@H]1CC(=O)N[C@@H](Cc2c[nH]c3ccccc23)C(=O)N[C@@H](Cc2ccccc2)C(=O)N[C@H](Cc2ccccc2)CNC1=O | 7.5 |  |  |  | 
8 | N[C@@H]1CC(=O)N[C@@H](Cc2c[nH]c3ccccc23)C(=O)N[C@@H](Cc2ccccc2)C(=O)N[C@H](Cc2ccccc2)CNC1=O | 7.9 |  |  |  | 2 nM (antagonist)
9 | N[C@H]1CC(=O)N[C@@H](Cc2c[nH]c3ccccc23)C(=O)N[C@@H](Cc2ccccc2)C(=O)N[C@H](Cc2ccc(Cl)c(Cl)c2)CNC1=O | 8.6 |  | 8.9 |  | 0.2 nM (antagonist)
10 | N[C@H]1CC(=O)NC[C@@H](Cc2ccccc2)NC(=O)[C@H](Cc2ccccc2)NC(=O)[C@H](Cc2c[nH]c3ccccc23)NC1=O | 7.7 |  |  |  | 
11 | N[C@@H]1CC(=O)NC[C@@H](Cc2ccccc2)NC(=O)[C@H](Cc2ccccc2)NC(=O)[C@H](Cc2c[nH]c3ccccc23)NC1=O | 7.2 |  |  |  | 15.8 nM (antagonist)
12 | O=C1C[C@@H](N2CCOCC2)C(=O)NC[C@@H](Cc2ccc(Cl)c(Cl)c2)NC(=O)[C@H](Cc2ccccc2)NC(=O)[C@H](Cc2c[nH]c3ccccc23)N1 | 8.4 |  | 8 |  | 0.251 nM (antagonist)
13 | O=C1C[C@H](N2CCOCC2)C(=O)NC[C@@H](Cc2ccccc2)NC(=O)[C@H](Cc2ccccc2)NC(=O)[C@H](Cc2c[nH]c3ccccc23)N1 | 8.5 |  | 8.9 |  | 
14 | N[C@@H]1CC(=O)N[C@@H](Cc2c[nH]c3ccccc23)C(=O)N[C@@H](Cc2ccccc2)C(=O)N[C@H](Cc2ccc(Cl)c(Cl)c2)CNC1=O | 8.1 |  |  |  | 0.158 nM (antagonist)
15 | O=C1C[C@H](NC2CCOCC2)C(=O)NC[C@@H](Cc2ccccc2)NC(=O)[C@H](Cc2ccccc2)NC(=O)[C@H](Cc2c[nH]c3ccccc23)N1 | 8.6 |  |  |  | 1 nM (antagonist)
16 | O=C1C[C@@H](NC2CCOCC2)C(=O)N[C@@H](Cc2c[nH]c3ccccc23)C(=O)N[C@@H](Cc2ccccc2)C(=O)N[C@H](Cc2ccccc2)CN1 |  |  | 7.4 |  | 7.94 nM (antagonist)

Reference: ChEMBL document CHEMBL1149315, “Insertion of an aspartic acid moiety into cyclic pseudopeptides: synthesis and biological characterization of potent antagonists for the human Tachykinin NK-2 receptor” (J Med Chem, 2004)
